In paper PMC2688442 (Analytical biochemistry, 2009):

Key:
[1] = tested on: 293T/nNOS cells; assay type: cell-based; conditions: for Cytotoxicity: by visual inspection under a microscope; for Inhibition of cell growth: experimental conditions of the inhibition assay; for Cell health after treatment: 293T/nNOS cells during the period of A23187 stimulation
[2] = tested on: nNOS in 293T/nNOS cells; assay: Activation of nNOS in 293T/nNOS cells by A23187; assay type: cell-based, rat; conditions: A23187 5 μM, after the 8 h-incubation, deduced from Fig. 1C
Outline: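 HEK 293T cells stably transfected with rat nNOS cDNA (lipofection, Geneticin 0.8 mg/ml selection, single-cell cloning, highest-expressing clone), maintained in DMEM with 0.4 mg/ml Geneticin. At ~80% confluence, cells were exposed to 5 μM A23187 or left untreated, alongside WT 293T cells ± A23187. Nitrite in the culture medium was measured by Griess reagent at different times.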

[3] = tested on: nNOS over eNOS in rat tissue; conditions: cited from earlier work
[4] = tested on: nNOS over eNOS; conditions: cited from earlier work

## Cc1cc(N)nc(CC2CNCC2NCCNCCc2cccc(F)c2)c1 (centres unmarked) [compound 3, N-[4-(6-amino-4-methylpyridin-2-ylmethyl)pyrrolidin-3-yl]-N′-(3-fluorophenylethyl) ethane-1,2-diamine]
[1]; 293T/nNOS cells
  Cytotoxicity: no obvious cytotoxicity
  Inhibition of cell growth: Neither compound 3 nor AR-R17477 inhibited cell growth

## CNc1ccc2oc(C[C@H]3O[C@@]4(CC[C@H]3C)O[C@H]([C@H](C)C(=O)c3ccc[nH]3)[C@H](C)C[C@H]4C)nc2c1C(=O)O [A23187]
[2]
  Nitrite concentration: ~ 18 μM
[1]; 293T/nNOS cells, after 10 h with A23187
  Cell death with A23187 stimulation: no obvious cell death

## N=C(NCCC[C@H](N)C(=O)O)N[N+](=O)[O-] [NNA, N^ω-Nitro-L-arginine]
[1]
  Cell health after treatment: remained healthy
[1]; 293T/nNOS cells under the experimental conditions of the inhibition assay
  Cell death: No cell death was observed

## CSC(N)=NCCC[C@H](N)C(=O)O [Me-TC, S-methyl-L-thiocitrulline]
[3]
  Inhibition of nNOS over eNOS in rat tissue (in words): better than Et-TC

## N=C(Nc1ccc(CCNCc2cccc(Cl)c2)cc1)c1cccs1 [AR-R17477]
[1]
  Cell health after treatment: remained healthy
[1]; 293T/nNOS cells
  Cytotoxicity: no obvious cytotoxicity
  Inhibition of cell growth: Neither compound 3 nor AR-R17477 inhibited cell growth

## CCSC(N)=NCCC[C@H](N)C(=O)O [Et-TC, S-ethyl-L-thiocitrulline]
[4]
  Selectivity in vitro for nNOS inhibition over eNOS (in words): more selective
